Experiments:
[1] = (§1) Inhibition of chemiluminescence generated by hypoxanthine/ xanthine oxidase was determined; design: concentration or dose not given beside the values; conditions: concentration not given here
How it was run: (§2)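 Cell-free superoxide made by the hypoxanthine/xanthine oxidase system, with chemiluminescence recorded.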

[2] = tested on: Mus musculus; assay: Antiinflammatory activity, assessed by the carrageenan paw edema test in mice; type: functional
How it was run: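 Mice dosed orally with compound at 20 mg/kg (reference at 10 mg/kg) in Tween 80/saline 1/99 v/v, 1 h before subplantar 3% w/v carrageenan (0.05 mL) in right hind paw. Paw volumes by plethysmometer at 1, 3 and 5 h; edema values at 3 h. Mean ± SEM, n 6-12; ANOVA with Dunnett's t-test.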

[3] = species: Mus musculus; assay: PGE-2 levels were assayed in LPS stimulated RAW 264.7 macrophages for 20h in either presence or absence of compound; type: functional
How it was run: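 Murine RAW 264.7 cells grown in DMEM with 2 mM glutamine, antibiotics and 10% FBS. Cells at 2 × 10⁶/mL exposed to E. coli LPS 1 µg/mL, 37 °C, 20 h, with compound or vehicle. PGE₂ in supernatants by radioimmunoassay. […] Cytotoxicity checked by MTT reduction.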

[4] = species: Homo sapiens; assay: Percent inhibition of neutrophils (chemiluminescence) was determined at 10 uM concentration in TPA-induced luminol chemiluminescence assay
[5] = species: Mus musculus; assay: PGE-2 level was assayed in RAW 264.7 macrophages after a 20h stimulation with LPS followed by incubation with compound and arachidonic acid for 2 hr; type: functional
How it was run: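 RAW 264.7 cells first stimulated with LPS for 20 h, then washed and incubated 2 h with compound plus arachidonic acid. PGE₂ measured to assess COX-2 activity in intact cells.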

[6] = tested on: Mus musculus; assay: PGE-2 levels were assayed in inflamed paw after 5 hr carrageenan paw edema test in mice; type: functional
How it was run: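 Carrageenan-injected mice (oral compound 1 h prior, Tween 80/saline vehicle) killed by cervical dislocation 5 h after carrageenan. Right hind paws homogenized and PGE₂ measured in homogenates; stomachs handled the same way. Mean ± SEM, n 6-12; ANOVA with Dunnett's t-test.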

[7] = species: Homo sapiens; assay: Percent inhibition of neutrophils (chemiluminescence) was determined at 10 uM concentration; type: functional
How it was run: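 Purified human neutrophils at 2.5 × 10⁶ cells/mL with luminol 40 µM and TPA 1 µM; chemiluminescence recorded. Compounds tested at 10 µM; mean ± SEM.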

[8] = species: Mus musculus; assay: Inhibitory activity against LPS stimulated RAW 264.7 macrophages; type: functional; conditions: RAW264.7
How it was run: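 Murine RAW 264.7 cells grown in DMEM with 2 mM glutamine, antibiotics and 10% FBS. Cells at 2 × 10⁶/mL exposed to E. coli LPS 1 µg/mL, 37 °C, 20 h, with compound or vehicle. PGE₂ in supernatants by radioimmunoassay. Cytotoxicity checked by MTT reduction.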

[9] = Percentage inhibition of H/XO (chemiluminescence) was determined at 10 uM concentration; how it was run: as §2
[10] = as §1; conditions: concentration not given here; how it was run: as §2

| inhibition [1] | IC50 [8] | inhibition [9] | inhibition [10] | SMILES | Edema [2] | PGE2 Level [3] | inhibition at 10 µM [4] | PGE2 Level [5] | PGE2 Level [6] | inhibition at 10 µM [7] |
| --- | --- | --- | --- | --- | --- | --- | --- | --- | --- | --- |
| 32.2% | – | – | – | CCOC(=O)c1cc2ccccn2/c(=N/c2ccc(Br)cc2)n1 | 80.8 µL | 14.8 ng/mL | 24.8% | 9.5 ng/mL | 76.9 ng/mL | – |
| – | 1700 nM | 49.1% | – | CCOC(=O)c1cc2ccccn2/c(=N/c2ccc(C)cc2)n1 | 92.4 µL | 13.3 ng/mL | – | 13.5 ng/mL | 71 ng/mL | 31.1% |
| – | – | 57.1% | – | CCOC(=O)c1cc2ccccn2/c(=N/c2ccccc2)n1 | 82.2 µL | 10.9 ng/mL | – | 11 ng/mL | 70.6 ng/mL | 52.3% |
| 49.6% | 1500 nM | – | – | CCOC(=O)c1cc2ccccn2/c(=N/c2ccc(F)cc2)n1 | 103.9 µL | 11.8 ng/mL | 44.4% | 8.9 ng/mL | 82.5 ng/mL | – |
| 31.3% | 400 nM | – | – | CCOC(=O)c1cc2ccccn2/c(=N/c2ccc(Cl)cc2)n1 | 102 µL | 8.2 ng/mL | 38.8% | 10.6 ng/mL | 83.3 ng/mL | – |
| – | – | – | 51.6% | [S-]c1nc2ccccc2c2cccc[n+]12 | – | 16.9 ng/mL | 53.7% | 10.3 ng/mL | – | – |
| 43.3% | 1700 nM | – | – | CCOC(=O)c1cc2ccccn2c(=S)n1 | 105.2 µL | 12.8 ng/mL | 51.8% | 8.2 ng/mL | 89.7 ng/mL | – |
| – | 2.1 nM | – | – | CS(=O)(=O)Nc1ccc([N+](=O)[O-])cc1OC1CCCCC1 [NS-398] | 97.2 µL | 3.7 ng/mL | – | 2.1 ng/mL | 53 ng/mL | – |
| 26.6% | – | – | – | CCOC(=O)c1cc2ccccn2c(=O)n1 | 121.9 µL | 16.9 ng/mL | 29.9% | 10.6 ng/mL | 85.4 ng/mL | – |
| – | 3500 nM | 93.3% | – | CCOC(=O)c1cc2ccccn2/c(=N/c2ccc(OC)cc2)n1 | 91.6 µL | 12 ng/mL | 75.9% | 9.6 ng/mL | 78.7 ng/mL | – |

Reference: ChEMBL document CHEMBL1134367, “Solid-phase synthesis and inhibitory effects of some pyrido[1,2-c]pyrimidine derivatives on leukocyte formations and experimental inflammation” (J Med Chem, 2001)
